Data set [1] in a line: Drug uptake in BALB/c mouse heart at 25 mg/kg, po via gavage measured after 4 hrs post dose by […]. Type of data set: ADME, organism-based. The settings on record: read-out: Drug uptake. Summed up: (§1)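 BALB/c mice get a single oral gavage dose of 25 mg/kg; tissues are collected 4 h post-dose. About 100 mg tissue is diluted 5-fold in PBS and homogenized. Homogenate is extracted as for plasma (ketoconazole internal standard, acetonitrile extraction) and quantified by HPLC-UV at 291 nm, 0.1 μM detection limit, n=2.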

Data set [2] in a line: Drug uptake in BALB/c mouse blood at 25 mg/kg, po via gavage measured after 4 hrs post dose by […]. Type of data set: ADME, organism-based. Particulars: read-out: Drug uptake. In short, it runs like this:
as §1

Data set [3] in a line: Hepatic clearance in Sprague-Dawley rat liver microsomes at 1 uM preincubated for 5 mins followed by NADPH addition and measured after 45 mins by LC/MS/MS analysis. It is filed as ADME, microsome. In short, it runs like this:
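Pooled liver microsomes at 0.5 mg/mL: human (mixed gender), male Sprague-Dawley rat, or male CD-1 mouse, with test compound at 1 μM, triplicate. In vitro t1/2 is scaled to CLint (45 mg microsomes/g liver; 45 g liver/kg scaling factor). CLhep uses well-stirred model with hepatic blood flow 21 (human), 70 (rat), 90 (mouse) mL/min/kg.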
On the technique in general: Liver microsomes are vesicles of endoplasmic reticulum, rich in cytochrome P450 enzymes.

Data set [4] in a line: Intrinsic clearance in CD1 mouse liver microsomes at 1 uM preincubated for 5 mins followed by NADPH addition and measured after 45 mins by LC/MS/MS analysis. It is filed as ADME, microsome. The settings on record: read-out: CLH.
In the next data set the test system is Mus musculus. Briefly: Drug metabolism in mouse plasma assessed as glucuronidation of the N-pyridinyl site formation at 25 mg/kg, po by HPLC analysis. Particulars: in vivo. It is filed as ADME, organism-based.
Data set [5] in a line: Lipophilicity, log P of the compound. Type of data set: physicochemical. Particulars: octanol/water.
Data set [6] in a line: Half life in Sprague-Dawley rat liver microsomes at 1 uM preincubated for 5 mins followed by NADPH addition and measured by LC/MS/MS analysis. It is filed as ADME, microsome. Particulars: Sprague-Dawley, liver microsomes.
The nature of data set [7]: Intrinsic clearance in Sprague-Dawley rat liver microsomes at 1 uM preincubated for 5 mins followed by NADPH addition and measured after 45 mins by LC/MS/MS analysis. Particulars: read-out: CLH. Type of data set: ADME, microsome.
Data set [8] in a line: Drug uptake in BALB/c mouse spleen at 25 mg/kg, po via gavage measured after 4 hrs post dose by […]. Type of data set: ADME, organism-based. Particulars: read-out: Drug uptake. Summed up:
as §1

The nature of data set [9]: Drug uptake in BALB/c mouse lungs at 25 mg/kg, po via gavage measured after 4 hrs post dose by […]. It is filed as ADME, organism-based, Lung. The settings on record: read-out: Drug uptake. Summed up:
as §1

Data set [10] is described as follows: Half life in CD1 mouse liver microsomes at 1 uM preincubated for 5 mins followed by NADPH addition and measured by LC/MS/MS analysis. Type of data set: ADME, microsome. Particulars: CD1, mouse, liver microsomes.
Data set [11] in a line: Hepatic clearance in human liver microsomes at 1 uM preincubated for 5 mins followed by NADPH addition and measured after 45 mins by LC/MS/MS analysis. Type of data set: ADME, microsome.
Data set [12] can be described thus: Half life in human liver microsomes at 1 uM preincubated for 5 mins followed by NADPH addition and measured by LC/MS/MS analysis. Particulars: liver microsomes. Type of data set: ADME, microsome.
A short description of data set [13]: Drug uptake in BALB/c mouse brain at 25 mg/kg, po via gavage measured after 4 hrs post dose by […]. Type of data set: ADME, organism-based. Particulars: read-out: Drug uptake. In short, it runs like this:
as §1

Data set [14] is described as follows: Intrinsic clearance in human liver microsomes at 1 uM preincubated for 5 mins followed by NADPH addition and measured after 45 mins by LC/MS/MS analysis. It is filed as ADME, microsome. The settings on record: read-out: CLH.
A short description of data set [15]: Hepatic clearance in CD1 mouse liver microsomes at 1 uM preincubated for 5 mins followed by NADPH addition and measured after 45 mins by LC/MS/MS analysis. It is filed as ADME, microsome.
A short description of data set [16]: Drug uptake in BALB/c mouse liver at 25 mg/kg, po via gavage measured after 4 hrs post dose by […]. Type of data set: ADME, organism-based. Particulars: read-out: Drug uptake. In short, it runs like this: as §1
The nature of data set [17]: Maximum plasma concentration in BALB/c mouse at 25 mg/kg, po via gavage by […]. Type of data set: ADME, organism-based. Further details: dose 25 mg/kg, route oral. Summed up:
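Single oral gavage dose of 25 mg/kg in BALB/c mice; blood sampled at 1, 2, 4, 6, 10, 16, 24 h. Plasma is diluted in PBS with ketoconazole internal standard, extracted with 80% acetonitrile, dried and redissolved. Analysed by reversed-phase HPLC with UV at 291/250 nm, 0.1 μM detection limit. Lifetime is time until undetectable.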

For the compound `O=C(N[C@@H](Cn1ccnc1)c1ccc(-c2ccc(F)cc2)cc1Cl)c1ccc(-c2nnc(-c3ccncc3)o2)cc1`, the concentration at 4 h in data set [1] was 100 nM; in data set [2], under 100 nM; in data set [8], under 100 nM; in data set [9] it was 1000 nM; in data set [13], under 100 nM; in data set [16] it was 400 nM. For the same compound, the CLhep predicted at 1 µM is 29.9 mL/min/kg in data set [3], 11.1 mL/min/kg in [11] and 47.1 mL/min/kg in [15]. Besides, the figures for the CLint scaled at 1 µM in data set [4], in data set [7] and in data set [14] were 99 mL/min/kg, 52.3 mL/min/kg and 23.5 mL/min/kg, respectively. Also, the Drug metabolism result with Mus musculus is on record as “Metabolite_Detected”. Moreover, in data set [5], the logP (usually the decadic logarithm of the partition coefficient of the neutral form, usually between octanol and water) is 5.27. Also, the half-life (as a rule, the time in which the quantity being followed falls by half) at 1 µM in data set [6] is 54 min; in data set [10] it was 55 min; in data set [12], 53 min. The peak concentration (Cmax) (commonly the highest concentration seen after dosing) in [17] was under 100 nM.

These data come from ChEMBL document CHEMBL4257584, “Sterol 14α-Demethylase Structure-Based Optimization of Drug Candidates for Human Infections with the Protozoan Trypanosomatidae” (J Med Chem, 2018).
